Laboratory results published in BindingDB's records for doi:10.1021/jm701562x (Johannes Gutenberg University, 2008).
pEC50: −log10 of the molar value. Structures can show the parent of a compound that is named as a salt.

Key:
[1] = target: Gamma-aminobutyric acid receptor subunit alpha-2 (Rattus norvegicus, UniProt P23576); assay: Agonist activity at rat recombinant GABAA alpha-2-beta-3-gamma-2 receptor expressed in HEK293 cells assessed as normalization of GABA-induced current by whole cell patch-clamp technique
Method in brief: (§1)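 HEK293 cells transiently co-transfected (calcium phosphate) with rat αi, β3 and γ2S cDNAs plus EGFP marker; recorded 2 days later by whole-cell patch clamp in HEPES saline pH 7.35.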

[2] = target: Gamma-aminobutyric acid receptor subunit alpha-1 (Rattus norvegicus, UniProt P62813); assay: Agonist activity at rat recombinant GABAA alpha-1-beta-3-gamma-2 receptor expressed in HEK293 cells assessed as normalization of GABA-induced current by whole cell patch-clamp technique; method in brief: as §1
Gamma-aminobutyric acid receptor subunit alpha-1, sequence (P62813 whole entry): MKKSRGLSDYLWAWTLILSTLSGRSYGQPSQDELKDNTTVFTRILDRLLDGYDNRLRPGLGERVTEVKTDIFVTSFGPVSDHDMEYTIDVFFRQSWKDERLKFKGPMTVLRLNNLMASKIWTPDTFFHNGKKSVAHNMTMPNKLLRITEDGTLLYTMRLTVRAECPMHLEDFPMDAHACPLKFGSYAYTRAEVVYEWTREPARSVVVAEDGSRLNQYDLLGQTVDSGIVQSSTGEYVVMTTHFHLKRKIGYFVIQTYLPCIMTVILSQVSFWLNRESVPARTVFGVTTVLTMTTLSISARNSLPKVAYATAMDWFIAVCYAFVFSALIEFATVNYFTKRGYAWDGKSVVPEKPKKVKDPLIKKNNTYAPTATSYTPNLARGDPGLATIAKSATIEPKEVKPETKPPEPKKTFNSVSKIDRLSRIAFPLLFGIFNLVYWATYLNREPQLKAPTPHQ

Gamma-aminobutyric acid receptor subunit alpha-2, sequence (P23576 whole entry): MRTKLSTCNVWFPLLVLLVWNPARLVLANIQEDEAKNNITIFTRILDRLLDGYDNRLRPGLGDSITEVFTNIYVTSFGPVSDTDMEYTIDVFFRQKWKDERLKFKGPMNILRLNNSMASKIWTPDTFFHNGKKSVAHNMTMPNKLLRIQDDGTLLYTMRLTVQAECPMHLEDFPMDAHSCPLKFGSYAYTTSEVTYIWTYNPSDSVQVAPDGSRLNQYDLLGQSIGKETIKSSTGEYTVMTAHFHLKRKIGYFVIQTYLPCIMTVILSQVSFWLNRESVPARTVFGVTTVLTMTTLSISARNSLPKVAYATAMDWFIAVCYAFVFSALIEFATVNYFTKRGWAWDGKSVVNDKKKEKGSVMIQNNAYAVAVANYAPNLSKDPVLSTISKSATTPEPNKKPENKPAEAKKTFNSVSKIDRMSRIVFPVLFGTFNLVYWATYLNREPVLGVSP

pEC50 [1]: 3.74
pEC50 [2]: 3.55
Compound: NCc1n[nH]c(=O)o1 [5-Aminomethyl-3H-[1,3,4]oxadiazol-2-one Hydrochloride]
